Converted amounts (≈) assume the structure as drawn.
Experiments:
[1] = test system: Mycobacterium tuberculosis; assay: Antitubercular activity against Mycobacterium tuberculosis H37Rv isolate SRI after 5 days by resazurin-based microplate assay; type: functional; settings: 120 h
[2] = test system: Mycobacterium tuberculosis; assay: Antitubercular activity against Mycobacterium tuberculosis H37Rv isolate ITR after 7 days by luminescence spectrometry; type: functional; settings: 168 h
[3] = test system: Mycobacterium tuberculosis; assay: Antitubercular activity against Mycobacterium tuberculosis H37Rv incubated for 10 days in anaerobic condition followed by 48 hrs incubation in aerobic condition by LORA assay; type: functional
[4] = test system: Vero; assay: (§1) Cytotoxicity against african green monkey Vero cells after 72 hrs by CellTiterGlo assay; settings: chlorocebus sabaeus, vero, 72 h
[5] = Selectivity index, ratio of CC50 for Vero cells to MIC90 for Mycobacterium tuberculosis H37Rv isolate SRI; type: functional
[6] = test system: Mycobacterium tuberculosis; assay: Antitubercular activity against p-amino-salicyclic acid-resistant Mycobacterium tuberculosis ATCC 35821 after 5 days by resazurin-based microplate assay; type: functional; settings: ATCC 35821, 120 h
How it was run: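 Mid-log cultures grown in 7H9 with glycerol, Tween-80 and ADC. Compounds in DMSO were tested two-fold from […] against ~10^5 CFU/mL, 37°C for 5 d. Resazurin was then added for a further 2 d, and fluorescence read at ex 530/em 590 with visual confirmation. MIC was the lowest concentration inhibiting 90% of growth. Final DMSO 0.625%; two-fold variation taken as assay error.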

[7] = test system: L5178Y; assay: Mutagenicity against mouse L5178Y cells at 10 ug/mL after 4 hrs by MOLY assay in absence of S9 fraction; type: toxicity, cell-based
How it was run: (§2)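 Mouse lymphoma tk+/- → tk-/- forward mutation assay, 4 h or 24 h exposure, with or without Aroclor 1254-induced rat-liver S9. Endpoints were suspension and relative total growth, relative cloning efficiency, mutation frequency, and small TFT-resistant colonies (<0.6 mm). A call was positive for significant mutation-frequency induction; induction only slightly above 40 × 10^-6 net over mean solvent control was considered biologically negative.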

[8] = test system: L5178Y; assay: Mutagenicity against mouse L5178Y cells at 10 ug/mL after 24 hrs by MOLY assay in absence of S9 fraction; type: toxicity, cell-based; how it was run: as §2
[9] = test system: L5178Y; assay: Mutagenicity against mouse L5178Y cells at 10 ug/mL after 4 hrs by MOLY assay in presence of S9 fraction; type: toxicity, cell-based; settings: s9, 4 h; how it was run: as §2
[10] = test system: L5178Y; assay: Mutagenicity against mouse L5178Y cells at 25 ug/mL after 4 hrs by MOLY assay in absence of S9 fraction; type: toxicity, cell-based; how it was run: as §2
[11] = test system: L5178Y; assay: Mutagenicity against mouse L5178Y cells at 25 ug/mL after 24 hrs by MOLY assay in absence of S9 fraction; type: toxicity, cell-based; how it was run: as §2
[12] = test system: L5178Y; assay: Mutagenicity against mouse L5178Y cells at 25 ug/mL after 4 hrs by MOLY assay in presence of S9 fraction; type: toxicity, cell-based; settings: s9, 4 h; how it was run: as §2
[13] = test system: L5178Y; assay: Mutagenicity against mouse L5178Y cells at 50 ug/mL after 4 hrs by MOLY assay in absence of S9 fraction; type: toxicity, cell-based; how it was run: as §2
[14] = test system: L5178Y; assay: Mutagenicity against mouse L5178Y cells at 50 ug/mL after 4 hrs by MOLY assay in presence of S9 fraction; type: toxicity, cell-based; settings: s9, 4 h; how it was run: as §2
[15] = test system: L5178Y; assay: Mutagenicity against mouse L5178Y cells at 100 ug/mL after 4 hrs by MOLY assay in absence of S9 fraction; type: toxicity, cell-based; how it was run: as §2
[16] = test system: L5178Y; assay: Mutagenicity against mouse L5178Y cells at 100 ug/mL after 4 hrs by MOLY assay in presence of S9 fraction; type: toxicity, cell-based; settings: s9, 4 h; how it was run: as §2
[17] = Solubility of the compound in 0.9% saline solution after 48 hrs by shake flask method at pH 7.4; type: physicochemical
How it was run: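 Shake-flask method in triplicate: ~20 mg of ground compound in 5 mL 0.9% saline pH 7.4, stirred at 25°C for 48 h. The sample was filtered through 0.45 µm PVDF and the filtrate quantified by HPLC at each compound's absorption maximum against a per-compound standard curve (R² > 0.99).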

[18] = test system: Plasma; assay: Plasma concentration in Balb/c mouse at 100 mg/kg, po at 24 hrs; type: ADME, organism-based; parameters: dose 100 mg/kg, route oral; settings: in vivo, BLD = below limit of detection
How it was run: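 Single oral gavage dose of 100 mg/kg to female mice, three mice per time point. Blood was drawn at 5, 15, 30, 60 min and 2, 4, 6, 8 and 24 h and processed to plasma for analysis. Noncompartmental PK analysis.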

[19] = test system: Salmonella typhimurium; assay: Mutagenicity in Salmonella typhimurium TA98 assessed as increase in number of revertant colonies by Ames test in absence of S9 fraction; type: toxicity, organism-based; settings: salmonella enterica subsp. enterica serovar typhimurium
How it was run: (§3)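 Plate-incorporation Ames test in Salmonella typhimurium TA98 and TA100, with and without an Aroclor 1254-induced rat-liver metabolic activation system containing 10% S9. Revertant colonies counted per plate, with means and standard deviations and background lawn condition recorded.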

[20] = test system: Salmonella typhimurium; assay: Mutagenicity in Salmonella typhimurium TA98 assessed as increase in number of revertant colonies by Ames test in presence of S9 fraction; type: toxicity, organism-based; settings: salmonella enterica subsp. enterica serovar typhimurium; how it was run: as §3
[21] = test system: Salmonella typhimurium; assay: Mutagenicity in Salmonella typhimurium TA100 assessed as increase in number of revertant colonies by Ames test in absence of S9 fraction; type: toxicity, organism-based; settings: salmonella enterica subsp. enterica serovar typhimurium; how it was run: as §3
[22] = test system: Salmonella typhimurium; assay: Mutagenicity in Salmonella typhimurium TA100 assessed as increase in number of revertant colonies by Ames test in presence of S9 fraction; type: toxicity, organism-based; settings: salmonella enterica subsp. enterica serovar typhimurium; how it was run: as §3
[23] = as §1; settings: chlorocebus sabaeus, Vero cells

Row | SMILES | MIC90 [1] [µg/mL] | MIC90 [2] [µg/mL] | MIC90 [3] [µg/mL] | CC50 [4] [µg/mL] | Selectivity Index [5] | MIC90 [6] [µg/mL] | other results
1 | CN(C)c1n[n+]([O-])c2cc3c(cc2[n+]1[O-])CCC3 | 0.62 (≈ 2.52 µM) | 0.3 (≈ 1.22 µM) | 1.5 (≈ 6.09 µM) | 24 (≈ 97.5 µM) | 13 | 0.15 (≈ 0.609 µM) | –
2 | [O-][n+]1nc(N2CCCC2)[n+]([O-])c2ccccc21 | 0.31 (≈ 1.33 µM) | – | – | 17 (≈ 73.2 µM) | 56 | 0.62 (≈ 2.67 µM) | –
3 | CCNc1n[n+]([O-])c2cccc(C)c2[n+]1[O-] | 0.62 (≈ 2.82 µM) | 0.51 (≈ 2.32 µM) | 0.48 (≈ 2.18 µM) | 22 (≈ 99.9 µM) | 36 | 0.31 (≈ 1.41 µM) | –
4 | [O-][n+]1nc(N2CCCC2)[n+]([O-])c2cc3c(cc21)CCC3 | 0.31 (≈ 1.14 µM) | 0.46 (≈ 1.69 µM) | 0.99 (≈ 3.64 µM) | 25 (≈ 91.8 µM) | 80 | 0.31 (≈ 1.14 µM) | Activity [7]: Non-toxic; Activity [8]: Non-toxic; Activity [9]: Non-toxic; Activity [10]: Non-toxic; Activity [11]: Non-toxic; Activity [12]: Non-toxic; Activity [13]: Non-toxic; Activity [14]: Non-toxic; Activity [15]: Non-toxic; Activity [16]: Non-toxic; solubility thermodynamic at 48 h [17]: 280 µg/mL (≈ 1030 µM); Cp [18]: BLD; Activity [19]: Dose-dependent effect; Activity [20]: Dose-dependent effect; Activity [21]: Dose-dependent effect; Activity [22]: Dose-dependent effect
5 | CC1CCCCN1c1n[n+]([O-])c2cc3c(cc2[n+]1[O-])CCC3 (centres undefined) | 1.2 (≈ 4 µM) | 0.66 (≈ 2.2 µM) | 0.47 (≈ 1.56 µM) | > 50 | >40 | 0.62 (≈ 2.06 µM) | –
6 | CN(Cc1ccccc1)c1n[n+]([O-])c2cc3c(cc2[n+]1[O-])CCC3 | 0.31 (≈ 0.962 µM) | 0.15 (≈ 0.465 µM) | 0.41 (≈ 1.27 µM) | 17 (≈ 52.7 µM) | 53 | 0.07 (≈ 0.217 µM) | –
7 | CCNc1n[n+]([O-])c2cc3c(cc2[n+]1[O-])CCC3 | 1.2 (≈ 4.87 µM) | 0.95 (≈ 3.86 µM) | 0.83 (≈ 3.37 µM) | 36 (≈ 146 µM) | 29 | 1.2 (≈ 4.87 µM) | Activity [7]: Toxic; Activity [9]: Toxic; Activity [10]: Toxic; Activity [12]: Toxic; Activity [13]: Toxic; Activity [14]: Toxic; Activity [15]: Toxic; Activity [16]: Toxic; Activity [19]: Dose-dependent effect; Activity [20]: Dose-dependent effect; Activity [21]: Dose-dependent effect; Activity [22]: Dose-dependent effect
8 | COCC(C)Nc1n[n+]([O-])c2cc(F)ccc2[n+]1[O-] (centres undefined) | 5 (≈ 18.6 µM) | 2 (≈ 7.46 µM) | 1.9 (≈ 7.08 µM) | – | 1.3 | – | CC50 at 72 h [23]: 6.3 µg/mL (≈ 23.5 µM)
9 | [O-][n+]1nc(NC2CCC2)[n+]([O-])c2cc3c(cc21)CCC3 | 0.62 (≈ 2.28 µM) | 0.96 (≈ 3.53 µM) | 0.44 (≈ 1.62 µM) | 34 (≈ 125 µM) | 54 | 0.62 (≈ 2.28 µM) | –
10 | CCNc1n[n+]([O-])c2cc(C)c(OC)cc2[n+]1[O-] | – | 3.5 (≈ 14 µM) | 2.5 (≈ 9.99 µM) | > 100 | >40 | 1.2 (≈ 4.8 µM) | –
11 | COCC(C)Nc1n[n+]([O-])c2cc(Cl)ccc2[n+]1[O-] (centres undefined) | 1.2 (≈ 4.21 µM) | 1.4 (≈ 4.92 µM) | 0.78 (≈ 2.74 µM) | – | 2.1 | – | CC50 at 72 h [23]: 2.6 µg/mL (≈ 9.13 µM)
12 | [O-][n+]1nc(N2CCCCC2)[n+]([O-])c2cc3c(cc21)CCC3 | 0.62 (≈ 2.17 µM) | 0.4 (≈ 1.4 µM) | 0.49 (≈ 1.71 µM) | 21 (≈ 73.3 µM) | 13 | 0.31 (≈ 1.08 µM) | –
13 | CC(C)(C)Nc1n[n+]([O-])c2ccccc2[n+]1[O-] | 1.2 (≈ 5.12 µM) | 1.9 (≈ 8.11 µM) | 0.82 (≈ 3.5 µM) | 8 (≈ 34.2 µM) | 6.4 | 1.2 (≈ 5.12 µM) | –
14 | CN(CCc1ccccc1)c1n[n+]([O-])c2cc3c(cc2[n+]1[O-])CCC3 | 0.31 (≈ 0.922 µM) | 0.24 (≈ 0.713 µM) | 0.44 (≈ 1.31 µM) | 40 (≈ 119 µM) | 130 | 0.15 (≈ 0.446 µM) | –
15 | CCNc1n[n+]([O-])c2ccccc2[n+]1[O-] | 1.2 (≈ 5.82 µM) | 0.57 (≈ 2.76 µM) | 0.37 (≈ 1.79 µM) | – | 17 | 1.2 (≈ 5.82 µM) | solubility thermodynamic at 48 h [17]: 1350 µg/mL (≈ 6550 µM); Cp [18]: BLD
16 | [H][C@]12C[C@]3([H])C[C@]([H])(C1)[C@H](Nc1n[n+]([O-])c4ccccc4[n+]1[O-])[C@]([H])(C2)C3 | 2.5 (≈ 8 µM) | 1.9 (≈ 6.08 µM) | 2.3 (≈ 7.36 µM) | 7.3 (≈ 23.4 µM) | 2.9 | – | –
17 | CCc1n[n+]([O-])c2ccccc2[n+]1[O-] | 5 (≈ 26.2 µM) | 3.7 (≈ 19.4 µM) | 0.97 (≈ 5.07 µM) | 38 (≈ 199 µM) | 7.6 | – | –
18 | COCCNC(=O)c1ccc2c(c1)[n+]([O-])c(C(C)=O)c(C)[n+]2[O-] | 10 (≈ 31.3 µM) | 27 (≈ 84.6 µM) | > 32 | > 16 | >1.6 | – | –
19 | COc1cc2c(cc1C)[n+]([O-])nc(NC1CCC1)[n+]2[O-] | 2.5 (≈ 9.05 µM) | 5.1 (≈ 18.5 µM) | 2.9 (≈ 10.5 µM) | > 50 | >20 | – | –

Source: ChEMBL document CHEMBL2150981, “Discovery and optimization of benzotriazine di-N-oxides targeting replicating and nonreplicating Mycobacterium tuberculosis” (J Med Chem, 2012)
